Measurements from different studies.
Protocols differ between the studies behind these lines.
CDK9: Cyclin-dependent kinase 9 (CDK9, Homo sapiens, UniProt P50750)
CDK9 with cyclin K: Cyclin-dependent kinase 9, with cyclin K (CDK9, Homo sapiens, UniProt P50750)
CDK9 with cyclin T1: Cyclin-dependent kinase 9, with cyclin T1 (CDK9, Homo sapiens, UniProt P50750)

The inhibition of `COc1cccc2c(NCc3ccccc3)nc(-n3c(N)nc4ccccc43)nc12` is reported as -14.5% (CDK9; target engagement in cells, inhibitor, chemoproteomics; 20 mM).
The remaining signal of `Cc1ccc(NC(=O)c2ccc(CN3CCN(C)CC3)cc2)cc1Nc1nc(-c2cccnc2)cs1` is reported as 109% (CDK9 with cyclin K; cell-free assay; 0.5 µM).
With `CS(=O)(=O)Nc1cccc(-c2csc(NC(=O)CSc3nc4nccnc4c(=O)n3CCc3ccccc3)n2)c1` the inhibition was -1% (CDK9 with cyclin K; enzyme activity, inhibitor; 10 µM).
With `CNC(=O)c1cc(Oc2ccc(NC(=O)Nc3ccc(Cl)c(C(F)(F)F)c3)cc2)ccn1` the inhibition was -4% (CDK9 with cyclin T1; enzyme activity, inhibitor; 0.3 µM).
The remaining binding of `c1ccc(N2CCN(Cc3nc4ccccc4[nH]3)CC2)nc1` is reported as 100% (CDK9; binding, competition with immobilised ligand; 1 µM).
With `Cc1cc(NC(=O)c2cccc3cc(-c4cccc5[nH]nc(N)c45)ccc23)ccc1F` the activity vs control was 106% (CDK9 with cyclin T1; enzyme activity, inhibitor; 0.1 µM).
For `c1ccc(CNc2nc(N3CCOc4ccccc43)nc3c2CCCC3)cc1`, the inhibition was -15.3% (CDK9; target engagement in cells, inhibitor, chemoproteomics; 20 mM).
The remaining signal of `O=C1Nc2ccc(Cl)cc2C1=Cc1cc(Cl)c(O)c(Cl)c1` is reported as 79.4% (CDK9 with cyclin K; cell-free assay; 0.5 µM).
`C=CC(=O)Nc1cc(Nc2nccc(Nc3cc(Cl)c(F)cc3C(C)(C)O)n2)c(OC)cc1N1CC[C@@H](N(C)C)C1` has an inhibition of 10% (CDK9 with cyclin T1; enzyme activity, inhibitor; 1 µM).
The remaining binding of `CCCCN(CCCC)C(=O)CN1C[C@@H](c2cc(OC)c3c(c2)OCO3)[C@H](C(=O)O)[C@H]1CC(C)(C)CCC` is reported as 100% (CDK9; cell-free assay, competition with immobilised ligand; 1 µM).
`COc1cc(-c2cc(-c3ccc(N4CCNCC4)cc3)cnc2C)cc(OC)c1OC` has an inhibition of 3% (CDK9 with cyclin T1; enzyme activity, inhibitor; 0.1 µM).
With `CCN(CC)CCNC(=O)c1c(C)[nH]c(/C=C2\C(=O)Nc3ccc(F)cc32)c1C` the inhibition was -7% (CDK9 with cyclin T1; enzyme activity, inhibitor; 0.3 µM).
With `Cc1ccc(Nc2nccc(N(C)c3ccc4c(C)n(C)nc4c3)n2)cc1S(N)(=O)=O` the remaining activity was 92.7% (CDK9 with cyclin K; enzyme activity, inhibitor; 0.5 µM).
With `Cc1ccc(NC(=O)c2ccc(C)c(C(F)(F)F)c2)cc1C#Cc1nn(C2CCC(O)CC2)c2ncnc(N)c12` (stereo not shown) the remaining signal was 113% (CDK9 with cyclin T1; cell-free assay; 10 µM).
For `CCCOc1ccc([C@H]2[C@H](C(=O)O)[C@@H](c3ccc4c(c3)OCO4)CN2CC(=O)Nc2c(CC)cccc2CC)cc1`, the remaining binding was 88% (CDK9; cell-free assay, competition with immobilised ligand; 1 µM).
For `CN(C)C1CCN(CC#Cc2nn(C3CCCC3)c3nc(NCc4ccccc4)ncc23)C1` (stereo not shown), the inhibition was 1% (CDK9 with cyclin T1; enzyme activity, inhibitor, FRET; 1 µM).
`CC(=O)N1CCC(c2ccc(C(=O)NC(=N)N)cc2C(F)(F)F)CC1` has a remaining binding of 100% (CDK9; cell-free assay, competition with immobilised ligand; 1 µM).
With `Cc1ccc(C(=O)NCc2ccsc2)cc1C#Cc1cn(C(C)C)c2ncnc(N)c12` the activity vs control was 93% (CDK9 with cyclin T1; enzyme activity, inhibitor; 1 µM).
`CS(=O)(=O)CCNCc1ccc(-c2ccc3ncnc(Nc4ccc(OCc5cccc(F)c5)c(Cl)c4)c3c2)o1` gave a remaining signal of 103% (CDK9 with cyclin K; cell-free assay; 0.5 µM).
The inhibition of `CN1CC(Oc2cnc(C#N)cc2-c2ccn3nc(NC(=O)C4CC4)cc3c2)C1` is reported as -15% (CDK9 with cyclin T1; enzyme activity, inhibitor; 1 µM).
The remaining activity of `CCN(CC)c1ccc(C2=NNC(=O)CC2C)cc1[N+](=O)[O-]` (stereo not shown) is reported as 105% (CDK9 with cyclin T1; enzyme activity, inhibitor; 10 µM).
`CCOC(=O)c1cc2cc(-c3cc(C(=O)NCc4ccc(C(=O)O)cc4)nn3C)ccc2[nH]1` gave a remaining binding of 97% (CDK9; cell-free assay, competition with immobilised ligand; 0.1 µM).
The remaining activity of `CC(C)(C)c1nc2c(s1)c1nc(N)ncc1c1ccc(NS(=O)(=O)c3c(F)cccc3F)c(F)c12` is reported as 93% (CDK9 with cyclin K; enzyme activity, inhibitor, radiometric; 1 µM).
`Cn1cncc1C1=CN(c2ncnc3[nH]cnc23)CCS1` has an inhibition of 12.4% (CDK9; enzyme activity, inhibitor, radiometric; 50 nM).
`CN(C)CC#Cc1ccc(OCCCc2sc(N3CCc4cccc(C(=O)Nc5nc6ccccc6s5)c4C3)nc2C(=O)O)c(F)c1` gave a remaining binding of 94% (CDK9; cell-free assay, competition with immobilised ligand; 1 µM).
`Nc1ncnc2occ(-c3ccc(NC(=O)Nc4cc(C(F)(F)F)ccc4F)cc3)c12` gave a remaining signal of 0.15% (CDK9; cell-free assay, inhibitor; 20 µM).
`N#CCCc1ccc2c(c1)-c1[nH]c3ccc([N+](=O)[O-])cc3c1CC(=O)N2` gave a remaining signal of 28.6% (CDK9 with cyclin T1; cell-free assay; 0.5 µM).
`Cc1cc(-n2nc(Cc3cc(F)cc(C(F)(F)F)c3)nc2C)ccc1C(N)=O` gave a remaining binding of 100% (CDK9; cell-free assay, competition with immobilised ligand; 1 µM).
With `O=C1NC(=O)c2cc(Nc3ccc(F)cc3)c(Nc3ccc(F)cc3)cc21` the remaining signal was 90.8% (CDK9 with cyclin K; cell-free assay; 0.5 µM).
For `Cc1cc(NC(=O)c2cccc(S(F)(F)(F)(F)F)c2)cc(-n2ccn3nc(-c4cccnc4)cc23)c1`, the remaining binding was 100% (CDK9; cell-free assay, competition with immobilised ligand; 1 µM).
`CC(C)(C)c1nc(-c2cccc(NS(=O)(=O)c3c(F)cccc3F)c2F)c(-c2ccnc(N)n2)s1` gave a remaining activity of 106% (CDK9 with cyclin T1; enzyme activity, inhibitor, radiometric; 1 µM).
